The source made the active and inactive calls. The rule behind the calls is not given here. Square brackets hold non-standard residues; d marks the D form. Peptide text beside a SMILES is read from it. Hyp = O=C(O)[C@@H]1C[C@@H](O)CN1; Ahx = NCCCCCC(=O)O
Tests used:
[1] = Toxicity in BALB/c mouse xenografted with human MDA-MB-231 cells assessed as change in heart weight at 12.5 mg/kg, ip administered every 2 days in presence of 50 mg/kg JQ1; assay type: organism-based; settings: in vivo, 48 h
Method in brief: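 Female BALB/c nude mice (4–6 weeks) carried sc MDA-MB-231 xenografts (5 × 10^6 cells) and were randomized at about 50 mm3. Peptide (12.5 mg/kg ip in saline) and JQ1 (50 mg/kg ip, DMSO/10% HPBCD 1:10) were given every 2 days, alone or combined. Body weight was recorded, and heart, liver, spleen, lung and kidney morphology and weight were assessed.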

MCF7 [2] = assay: Inhibition of cell migration in human MCF7 cells at 10 uM incubated for 24 hrs in presence of 5 uM JQ1 by inverted microscopic assay; assay type: functional, cell-based
Method in brief: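 Cells are seeded at 5 × 10^5/well and scratched at 80–90% confluence. They are kept in serum-free medium with peptide (10 μM); partner agents are JQ1 5 μM, iJMJD6 10 μM, or ICI 2.5 μM. Wound area is imaged by inverted microscope at 0 and 12 or 24 h. Wound closure % = (A0−A1)/A0 × 100. Three biological repeats.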

MCF7 [3] = assay: Inhibition of His-tagged BRD4 ET domain to Flag-tagged JMJD6 (unknown origin) protein-protein interaction in human MCF7 cells assessed as fold decrease in Flag-tagged JMJD6 level at 10 uM incubated for 12 hrs by immunoblotting assay (reference value: […]); assay type: cell-based
Mus musculus = assay: Downregulation of JMJD6 mRNA expression in BALB/c mouse tumor xenografted with human MCF7 cells at 25 mg/kg, ip administered every 2 days by RT-qPCR analysis; assay type: functional, organism-based
BT-549 [4] = assay: Cytotoxicity against human BT-549 cells incubated for 1 week by CellTiter 96 Aqueous One Solution based assay; assay type: functional, cell-based; settings: BT-549, 168 h
Method in brief: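 Cells grown in RPMI-1640 (T47D, BT549) or DMEM (MDA-MB-231) with 10% FBS, 37 °C, 5% CO2. Seeded 2 × 10^3/well, exposed to a gradient concentration of peptide for 1 week. MTS-type reagent added 20 μL per 100 μL medium, 1 h at 37 °C, absorbance read at 490 nm. EC50 derived from the concentration–response curve.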

BT-549 [5] = assay: Inhibition of colony formation in human BT-549 cells at 10 uM incubated for 2 weeks by crystal violet staining based assay; assay type: functional, cell-based
Method in brief: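 Cells are seeded at 1 × 10^3/well and treated with peptide (10 μM) for 2 weeks, alone or with JQ1 5 μM, iJMJD6 10 μM, ICI 2.5 μM, or tamoxifen 3 μM (tamoxifen-resistant lines). Colonies are stained with crystal violet, dissolved in 10% acetic acid, and read at 590 nm. Three biological repeats.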

[6] = biological target: T1, von Hippel-Lindau disease tumor suppressor/Bromodomain-containing protein 4 (Homo sapiens) (UniProt O60885+P40337); assay: PROTAC activity at VHL/His-tagged BDR4 ET domain (1047 to 1362 residues) (unknown origin) transfected in MCF7 cells assessed as degradation by measuring fold change in remaining BRD4 level at 10 uM incubated for 24 hrs by immunoblotting analysis (reference value: […]); assay type: cell-based
[7] = biological target: T2, von Hippel-Lindau disease tumor suppressor/Bifunctional arginine demethylase and lysyl-hydroxylase JMJD6 (Homo sapiens) (UniProt P40337+Q6NYC1); assay: Protac activity at VHL/JMJD6 in human MCF7 cells assessed as degradation by measuring fold change in remaining JMJD6 level at 10 uM incubated for 24 hrs by immunoblotting analysis (reference value: […]); assay type: cell-based
[8] = biological target: T1, von Hippel-Lindau disease tumor suppressor/Bromodomain-containing protein 4 (Homo sapiens); assay: PROTAC activity at VHL/His-tagged BDR4 ET domain (1 to 470 residues) (unknown origin) transfected in MCF7 cells assessed as degradation by measuring fold change in remaining BRD4 level at 20 uM incubated for 24 hrs by immunoblotting analysis (reference value: […]); assay type: cell-based
[9] = biological target: T1, von Hippel-Lindau disease tumor suppressor/Bromodomain-containing protein 4 (Homo sapiens); assay: PROTAC activity at VHL/His-tagged BDR4 ET domain (601 to 683 residues) (unknown origin) transfected in MCF7 cells assessed as degradation by measuring fold change in remaining BRD4 level at 10 uM incubated for 24 hrs by immunoblotting analysis (reference value: […]); assay type: cell-based
[10] = biological target: T1, von Hippel-Lindau disease tumor suppressor/Bromodomain-containing protein 4 (Homo sapiens); assay: PROTAC activity at VHL/His-tagged BDR4 […] (unknown origin) transfected in MCF7 cells assessed as degradation by measuring fold change in remaining BRD4 level at 20 uM incubated for 24 hrs by immunoblotting analysis (reference value: […]); assay type: cell-based
[11] = biological target: T1, von Hippel-Lindau disease tumor suppressor/Bromodomain-containing protein 4 (Homo sapiens); assay: PROTAC activity at VHL/His-tagged BDR4 ET domain (601 to 683 residues) (unknown origin) transfected in MCF7 cells assessed as degradation by measuring fold change in remaining BRD4 level at 5 uM incubated for 24 hrs by immunoblotting analysis (reference value: […]); assay type: cell-based
[12] = biological target: T2, von Hippel-Lindau disease tumor suppressor/Bifunctional arginine demethylase and lysyl-hydroxylase JMJD6 (Homo sapiens); assay: Protac activity at VHL/JMJD6 in human MCF7 cells assessed as degradation by measuring fold change in remaining JMJD6 level at 10 uM incubated for 6 hrs by immunoblotting analysis (reference value: […]); assay type: cell-based
[13] = biological target: T1, von Hippel-Lindau disease tumor suppressor/Bromodomain-containing protein 4 (Homo sapiens); assay: PROTAC activity at VHL/His-tagged BDR4 ET domain (471 to 730 residues) (unknown origin) transfected in MCF7 cells assessed as degradation by measuring fold change in remaining BRD4 level at 5 uM incubated for 24 hrs by immunoblotting analysis (reference value: […]); assay type: cell-based
[14] = biological target: T1, von Hippel-Lindau disease tumor suppressor/Bromodomain-containing protein 4 (Homo sapiens); assay: PROTAC activity at VHL/His-tagged BDR4 […] (unknown origin) transfected in MCF7 cells assessed as degradation by measuring fold change in remaining BRD4 level at 5 uM incubated for 24 hrs by immunoblotting analysis (reference value: […]); assay type: cell-based
[15] = biological target: T1, von Hippel-Lindau disease tumor suppressor/Bromodomain-containing protein 4 (Homo sapiens); assay: PROTAC activity at VHL/BDR4 ET domain in human MCF7 cells assessed as degradation by measuring fold change in remaining BRD4 level at 10 uM incubated for 24 hrs in presence of TAT by immunoblotting analysis relative to TAT/TAT-PROTAC; assay type: cell-based
Method in brief: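 MCF7 cells are treated with PROTAC peptide (dose series, or 10 μM over a time course, or 10 μM with or without MG132 10 μM) for up to 24 h. Comparators are TAT, TAT-PiET, or TAT-PROTAC at 10 μM. BRD4 is measured by immunoblot, normalised to β-actin; three repeats.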

[16] = biological target: T1, von Hippel-Lindau disease tumor suppressor/Bromodomain-containing protein 4 (Homo sapiens); assay: PROTAC activity at VHL/His-tagged BDR4 […] (unknown origin) transfected in MCF7 cells assessed as degradation by measuring fold change in remaining BRD4 level at 10 uM incubated for 24 hrs by immunoblotting analysis (reference value: […]); assay type: cell-based
[17] = biological target: T1, von Hippel-Lindau disease tumor suppressor/Bromodomain-containing protein 4 (Homo sapiens); assay: PROTAC activity at VHL/His-tagged BDR4 ET domain (601 to 683 residues) (unknown origin) transfected in MCF7 cells assessed as degradation by measuring fold change in remaining BRD4 level at 20 uM incubated for 24 hrs by immunoblotting analysis (reference value: […]); assay type: cell-based
[18] = biological target: T1, von Hippel-Lindau disease tumor suppressor/Bromodomain-containing protein 4 (Homo sapiens); assay: PROTAC activity at VHL/His-tagged BDR4 ET domain (471 to 730 residues) (unknown origin) transfected in MCF7 cells assessed as degradation by measuring fold change in remaining BRD4 level at 10 uM incubated for 12 hrs by immunoblotting analysis (reference value: […]); assay type: cell-based

T1 sequence (P40337 whole entry, looked up, other chains not shown, the tested form may be a part): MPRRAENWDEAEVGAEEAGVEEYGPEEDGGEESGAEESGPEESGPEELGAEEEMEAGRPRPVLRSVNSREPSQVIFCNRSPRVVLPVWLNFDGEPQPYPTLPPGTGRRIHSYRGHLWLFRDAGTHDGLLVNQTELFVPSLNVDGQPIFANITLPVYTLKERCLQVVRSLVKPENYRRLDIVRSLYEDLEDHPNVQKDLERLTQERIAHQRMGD

Compound	Activity [1]	inhibition (MCF7 [2])	fold change (FC) (MCF7 [3])	Activity (Mus musculus)	EC50 (BT-549 [4]) [µM]	inhibition (BT-549 [5])	fold change (FC) [6]	fold change (FC) [7]	fold change (FC) [8]	fold change (FC) [9]	fold change (FC) [10]	fold change (FC) [11]	fold change (FC) [12]	fold change (FC) [13]	fold change (FC) [14]	fold change (FC) [15]	fold change (FC) [16]	fold change (FC) [17]	fold change (FC) [18]
H-YGRKKRRQRRRRNQKFKCGE-OH	Non-Toxic	Active	0.93	inactive	32.3	Active	–	–	–	–	–	–	–	–	–	–	–	–	–
CC[C@H](C)[C@H](NC(=O)[C@H](Cc1ccc(O)cc1)NC(=O)[C@@H]1C[C@@H](O)CN1C(=O)[C@H](C)NC(=O)[C@@H](NC(=O)CCCCCNC(=O)[C@H](CCC(=O)O)NC(=O)CNC(=O)[C@H](CS)NC(=O)[C@H](CCCCN)NC(=O)[C@H](Cc1ccccc1)NC(=O)[C@H](CCCCN)NC(=O)[C@H](CCC(N)=O)NC(=O)[C@H](CC(N)=O)NC(=O)[C@H](CCCNC(=N)N)NC(=O)[C@H](CCCNC(=N)N)NC(=O)[C@H](CCCNC(=N)N)NC(=O)[C@H](CCCNC(=N)N)NC(=O)[C@H](CCC(N)=O)NC(=O)[C@H](CCCNC(=N)N)NC(=O)[C@H](CCCNC(=N)N)NC(=O)[C@H](CCCCN)NC(=O)[C@H](CCCCN)NC(=O)[C@H](CCCNC(=N)N)NC(=O)CNC(=O)[C@@H](N)Cc1ccc(O)cc1)[C@@H](C)CC)C(=O)O (H-YGRKKRRQRRRRNQKFKCGE[Ahx]IA[Hyp]YI-OH)	Non-Toxic	Active	–	inactive	–	Active	1	0.59	1.06	0.47	1.4	0.72	0.89	0.8	1.01	0.63	0.91	0.37	0.9

Reference: ChEMBL document CHEMBL5543129, “Peptide Inhibitor Targeting the Extraterminal Domain in BRD4 Potently Suppresses Breast Cancer Both In Vitro and In Vivo” (J Med Chem, 2024)
